Source: ChEMBL document CHEMBL1137494, “The antiviral drug ribavirin is a selective inhibitor of S-adenosyl-L-homocysteine hydrolase from Trypanosoma cruzi” (Bioorg Med Chem, 2007)

Assays:
[1] = tested on: Trypanosoma cruzi; assay: Inactivation of Trypanosoma cruzi recombinant S-adenosyl-L-homocysteine hydrolase NADH form expressed in Escherichia coli JM109 assessed by measuring fluorescence
[2] = biological target: Adenosylhomocysteinase (Homo sapiens) (UniProt P23526); assay: Inactivation of human recombinant S-adenosyl-L-homocysteine hydrolase NAD+ form expressed in Escherichia coli JM109 at 100 uM
Outline: (§1)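 Enzyme (1 μM), fully reconstituted with NAD+, incubated with 100 μM ribavirin and 50 μM NAD+ in phosphate pH 7.2 at 37 °C; remaining hydrolytic activity (AdoHcy → Ado + Hcy, ADA-coupled, DTNB read at 412 nm, 22 °C) sampled over time; first-order inactivation rate constant.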

[3] = tested on: Trypanosoma cruzi; assay: Inactivation of Trypanosoma cruzi recombinant S-adenosyl-L-homocysteine hydrolase NAD+ form expressed in Escherichia coli JM109 at 100 uM; outline: as §1
[4] = biological target: Adenosylhomocysteinase (Homo sapiens) (UniProt P23526); assay: Inactivation of human recombinant S-adenosyl-L-homocysteine hydrolase NAD+ form expressed in Escherichia coli JM109 assessed as increase in fluorescence at 200 uM
Outline: (§2)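 NAD+-reconstituted enzyme (10 μM) incubated with 200 μM ribavirin plus 100 μM NAD+ in 50 mM phosphate pH 7.2, 1 mM EDTA at 37 °C; rise in NADH fluorescence (ex 340/em 450 nm) followed over time and fit to first-order relationship.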

[5] = tested on: Trypanosoma cruzi; assay: Inactivation of Trypanosoma cruzi recombinant S-adenosyl-L-homocysteine hydrolase NAD+ form expressed in Escherichia coli JM109 assessed as increase in fluorescence at 200 uM; outline: as §2
[6] = biological target: Adenosylhomocysteinase (Homo sapiens) (UniProt P23526); assay: Binding to human recombinant S-adenosyl-L-homocysteine hydrolase NADH form expressed in Escherichia coli JM109
Outline: (§3)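 Apo-enzyme reconstituted with 1 mM NADH (pH 8.5, 12 h, 4 °C) and gel-filtration purified; 10 μM enzyme incubated with ribavirin 0-6 mM in 50 mM phosphate pH 7.2, 1 mM EDTA, 37 °C. Quenching of bound NADH fluorescence (ex 340/em 450 nm) fit to hyperbolic saturation model to give dissociation constant KR.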

[7] = tested on: Trypanosoma cruzi; assay: Binding to Trypanosoma cruzi recombinant S-adenosyl-L-homocysteine hydrolase NADH form expressed in Escherichia coli JM109; outline: as §3
[8] = biological target: Adenosylhomocysteinase (Homo sapiens) (UniProt P23526); assay: Ratio of kinact for human recombinant S-adenosyl-L-homocysteine hydrolase NAD+ form to KI for human recombinant S-adenosyl-L-homocysteine hydrolase NAD+
[9] = tested on: Trypanosoma cruzi; assay: Ratio of kinact for Trypanosoma cruzi recombinant S-adenosyl-L-homocysteine hydrolase NAD form to KI for Trypanosoma cruzi recombinant S-adenosyl-L-homocysteine hydrolase NAD form

Sequence of Adenosylhomocysteinase (Homo sapiens) (P23526 2-432 limits assumed): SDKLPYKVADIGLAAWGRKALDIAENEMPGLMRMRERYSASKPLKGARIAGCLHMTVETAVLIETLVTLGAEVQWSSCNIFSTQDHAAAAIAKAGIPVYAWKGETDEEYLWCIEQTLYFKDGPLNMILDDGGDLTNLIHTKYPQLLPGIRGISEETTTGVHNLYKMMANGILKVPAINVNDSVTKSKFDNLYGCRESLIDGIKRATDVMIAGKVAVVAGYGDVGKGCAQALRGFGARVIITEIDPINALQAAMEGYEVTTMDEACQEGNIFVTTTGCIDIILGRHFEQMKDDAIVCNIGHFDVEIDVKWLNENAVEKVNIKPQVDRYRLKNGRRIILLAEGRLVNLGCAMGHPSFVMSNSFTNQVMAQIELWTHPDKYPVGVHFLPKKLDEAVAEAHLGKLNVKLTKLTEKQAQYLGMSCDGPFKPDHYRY

Q: Which Fluorescence intensity [1] does the source give for `Nc1ncnc2c1ncn2[C@@H]1C=C[C@@H](O)[C@H]1O` here?
A: 5.4%

Q: `NC(=O)c1ncn([C@@H]2O[C@H](CO)[C@@H](O)[C@H]2O)n1` was tested. Which Activity [2] did it give?
A: Dose-dependent effect

Q: And the Activity [3]?
A: Dose-dependent effect

Q: What about the Fluorescence intensity [4] of the same compound?
A: 182000

Q: And the Fluorescence intensity [5]?
A: 227000

Q: And the Activity [1]?
A: 3.13 10^10/M

Q: And the KR [6]?
A: 407 µM

Q: And the KR [7]?
A: 586 µM

Q: What about the Ratio [8] of the same compound?
A: 0.56 M⁻¹ s⁻¹

Q: And the Ratio [9]?
A: 3.92 M⁻¹ s⁻¹
